Measured values as given in ChEMBL document CHEMBL3046552, “Synthesis and antiviral bioactivities of 2-cyano-3-substituted-amino(phenyl) methylphosphonylacrylates (acrylamides) containing alkoxyethyl moieties” (2010).

Experiments:
Format in all cases: functional
Tobacco mosaic virus [1] = experiment: In vivo antiviral activity against Tobacco mosaic virus (TMV) infected left side of tobacco leaves assessed as protective effect by decreasing local lesion number at 500 mg/l treated 12 hr before viral inoculation measured at 3-4 days after viral challenge
How it was run: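 Protective mode: compound solution smeared on the left half of same-age N. tabacum leaves, solvent on the right half as control. After 12 h, the leaves were dusted with silicon carbide and brush-inoculated with TMV at 6 × 10^-3 mg/mL. Local lesions counted 3-4 days after inoculation.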

Tobacco mosaic virus [2] = experiment: In vivo antiviral activity against Tobacco mosaic virus (TMV) infected left side of tobacco leaves assessed as curative effect by decreasing local lesion number at 500 mg/l treated after viral inoculation measured at 3-4 days after viral challenge
How it was run: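 Curative mode: N. tabacum leaves of the same age; compound solution smeared on left half, solvent on right half as control. Local lesions counted 3-4 days after inoculation; three repeats per compound. Inhibition rate derived from average lesion numbers of treated versus untreated control halves. TMV purified from infected leaves (PEG precipitation, 4 °C).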

Tobacco mosaic virus [3] = experiment: In vivo antiviral activity against Tobacco mosaic virus (TMV) infected left side of tobacco leaves assessed as inactivation effect by decreasing local lesion number at 500 mg/l co-incubated with virus for 30 min before inoculation onto leaves measured at 3-4 days after viral challenge
How it was run: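 TMV, purified from infected N. tabacum leaves by grinding in phosphate buffer and PEG precipitation at 4 °C, was mixed with an equal volume of compound solution for 30 min. The mixture was inoculated on the left half of the leaf and a solvent-virus mixture on the right half as control. Local lesions recorded 3-4 days later.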

Structure (SMILES)	inhibition in vivo at 500 µg/mL (Tobacco mosaic virus [1])	inhibition in vivo at 500 µg/mL (Tobacco mosaic virus [2])	inhibition in vivo at 500 µg/mL (Tobacco mosaic virus [3])
COCCOP(=O)(OCCOC)C(N/C(SC)=C(/C#N)C(=O)OCCOc1ccccc1)c1ccccc1F (configuration not stated)	29%	41.8%	44%
CCOCCOP(=O)(OCCOCC)C(N/C(SC)=C(/C#N)C(=O)NCc1ccccc1)c1ccccc1F (configuration not stated)	55.4%	54.3%	79.9%
COCCOP(=O)(OCCOC)C(N/C(SC)=C(/C#N)C(N)=O)c1ccccc1F (configuration not stated)	30%	22%	44.8%
CCOCCOP(=O)(OCCOCC)C(N/C(SC)=C(/C#N)C(=O)OCCOc1ccccc1)c1ccccc1F (configuration not stated)	30.7%	27.7%	23.7%
COCCOP(=O)(OCCOC)C(N/C(SC)=C(/C#N)C(=O)OC)c1ccccc1F (configuration not stated)	22%	34.5%	41%
COCCOP(=O)(OCCOC)C(N/C(SC)=C(/C#N)C(=O)NCc1ccccc1)c1ccccc1F (configuration not stated)	39.9%	28.6%	40.8%
CCOCCOP(=O)(OCCOCC)C(N/C(SC)=C(/C#N)C(N)=O)c1ccccc1 (configuration not stated)	54.4%	56.7%	80%
CCOCCOP(=O)(OCCOCC)C(N/C(SC)=C(/C#N)C(N)=O)c1ccccc1F (configuration not stated)	30%	30.6%	33.9%
CNCC(=O)N[C@@H](CO)C(=O)N[C@H]1[C@H](O)[C@@H](O)[C@H](n2ccc(N)nc2=O)O[C@@H]1C(N)=O [NINGNANMYCIN]	57.7%	58.9%	96%
CCOCCOP(=O)(OCCOCC)C(N/C(SC)=C(/C#N)C(=O)OC)c1ccccc1 (configuration not stated)	0%	4.3%	0%
CCOCCOC(=O)/C(C#N)=C(\NC(c1ccccc1)P(=O)(OCCOC)OCCOC)SC (configuration not stated)	0%	23.7%	12.2%
COCCOC(=O)/C(C#N)=C(\NC(c1ccccc1F)P(=O)(OCCOC)OCCOC)SC (configuration not stated)	0%	9.9%	0%
CCOCCOC(=O)/C(C#N)=C(\NC(c1ccccc1)P(=O)(OCCOCC)OCCOCC)SC (configuration not stated)	40.7%	46.4%	29.5%
CCOC(=O)/C(C#N)=C(\NC(c1ccccc1)P(=O)(OCCOC)OCCOC)SC (configuration not stated)	21%	32.1%	28.3%
CCOCCOP(=O)(OCCOCC)C(N/C(SC)=C(/C#N)C(=O)OCC)c1ccccc1F (configuration not stated)	12.9%	45.6%	33.4%
CCOCCOP(=O)(OCCOCC)C(N/C(SC)=C(/C#N)C(=O)NCc1ccccc1)c1ccccc1 (configuration not stated)	34.5%	47.3%	40.1%
COCCOC(=O)/C(C#N)=C(\NC(c1ccccc1)P(=O)(OCCOC)OCCOC)SC (configuration not stated)	40%	43.1%	41.9%
CCOC(=O)/C(C#N)=C(\NC(c1ccccc1F)P(=O)(OCCOC)OCCOC)SC (configuration not stated)	0%	21.7%	0%
CCOCCOC(=O)/C(C#N)=C(\NC(c1ccccc1F)P(=O)(OCCOC)OCCOC)SC (configuration not stated)	21.9%	31.4%	33.3%
COCCOP(=O)(OCCOC)C(N/C(SC)=C(/C#N)C(=O)OCCOc1ccccc1)c1ccccc1 (configuration not stated)	14.4%	31%	21%
CCOCCOP(=O)(OCCOCC)C(N/C(SC)=C(/C#N)C(=O)OCCOC)c1ccccc1F (configuration not stated)	58.9%	60%	85.5%
CCOCCOP(=O)(OCCOCC)C(N/C(SC)=C(/C#N)C(=O)OCCOC)c1ccccc1 (configuration not stated)	60.2%	58.8%	78.9%
COCCOP(=O)(OCCOC)C(N/C(SC)=C(/C#N)C(=O)OC)c1ccccc1 (configuration not stated)	0%	28.8%	0%
COCCOP(=O)(OCCOC)C(N/C(SC)=C(/C#N)C(N)=O)c1ccccc1 (configuration not stated)	50%	43.2%	66.7%
CCOCCOP(=O)(OCCOCC)C(N/C(SC)=C(/C#N)C(=O)OCC)c1ccccc1 (configuration not stated)	45.9%	51.1%	35.4%
CCOCCOP(=O)(OCCOCC)C(N/C(SC)=C(/C#N)C(=O)OCCOc1ccccc1)c1ccccc1 (configuration not stated)	3.8%	44.1%	31.9%
COCCOP(=O)(OCCOC)C(N/C(SC)=C(/C#N)C(=O)NCc1ccccc1)c1ccccc1 (configuration not stated)	39.7%	29.6%	32.1%
CCOCCOC(=O)/C(C#N)=C(\NC(c1ccccc1F)P(=O)(OCCOCC)OCCOCC)SC (configuration not stated)	31%	41.9%	40.2%
CCOCCOP(=O)(OCCOCC)C(N/C(SC)=C(/C#N)C(=O)OC)c1ccccc1F (configuration not stated)	0%	33%	12%
